According to PubChem BioAssay AID463111 (Johns Hopkins Ion Channel Center, 2010):
Among all 310,000 compounds or so, about 2,800 (0.9%) were called active.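 How the source made its calls: active means B-score of the integrated calcium signal more than 4 SD below the library mean, with starting fluorescence not abnormally high; inactive means the rest.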 What follows is part of a selection rich in actives, with near analogues and random picks from the rest.

Assay: RGS4 potentiators or activators, primary screen, cell-based, HEK293 M3R inducible RGS4, calcium flux (AID 463111);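 on B-score: negative B-score means reduced calcium response which marks RGS4 activation or potentiation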
Conditions: HEK293 M3R/inducible RGS4, carbachol calcium flux Fluo4, at 10 µM; active compounds read low
Procedure, shortened: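 test system = HEK293 cells with stable M3R and inducible RGS4 | schedule = recording 10 s baseline at 1 Hz, 100 s post-agonist | technique = Fluo4-AM (2 µM) calcium-flux fluorescence, kinetic read | measure = Agonist-evoked peak-minus-minimum fluorescence over baseline, integrated ratio, B score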

| Structure (SMILES) | B-score |
| --- | --- |
| CSCCC(NS(=O)(=O)c1ccc(C)cc1)C(=O)NCCc1c[nH]c2ccccc12 (stereo not drawn) | inactive |
| O=C(NCCCN1CCOCC1)c1ccc2c(c1)N(Cc1cccc(F)c1)C(=O)c1ccccc1S2 | inactive |
| C/C=C(\C)C(=O)N1CC2(CC(c3cccc(NC(=O)CCCCC)c3)=NO2)C[C@@H]1C(N)=O (stereo partly drawn) | inactive |
| CCOC(=O)c1cccc(NC(=O)c2ccc(F)cc2F)c1 | inactive |
| Cc1ccc(OCCCCN2CCCCC2)c(Br)c1 | -7.76 (active) |
| CCOC(=O)c1c(NC(=O)Cn2nc(C(F)(F)F)cc2C)sc2c1CCC2 | inactive |
| CC(C)CNC(=S)NNC(=O)c1ccccc1OC(F)F | inactive |
| Cc1ccc(OC(=O)c2ccccc2C(=O)OCC(F)(F)C(F)F)cc1 | inactive |
| Cc1cc(C)cc(NS(=O)(=O)c2ccc(Oc3ncc(C(F)(F)F)cc3Cl)cc2)c1 | -8.23 (active) |
| CN(C(=O)CN1C(=O)CCSc2ccc(S(=O)(=O)N3CCCC3)cc21)c1ccccc1 | inactive |
| O=C(Nc1ccccc1C(=O)Nc1ccncc1)c1ccc([N+](=O)[O-])cc1 | inactive |
| CC(CC(=O)N1CCN(S(=O)(=O)c2ccccc2)CC1)n1cncn1 (stereo not drawn) | inactive |
| O=C(NC(Cc1ccccc1)C(=O)N1CCCC(C(F)(F)F)C1)c1ccccc1 (stereo not drawn) | inactive |
| CC1CCN(C(=O)COC(=O)c2cc(S(=O)(=O)N3CCOCC3)ccc2Cl)CC1 | inactive |
| COc1cccc(NC(=O)CN2CCN(c3nc(-c4cccc(OC)c4)cs3)CC2)c1 | inactive |
| CN1C(=O)c2cccc3c(N)ccc(c23)C1=O | inactive |
| NS(=O)(=O)c1ccc(CCNS(=O)(=O)c2cccc3cccnc23)cc1 | inactive |
| Cn1c2ccccc2c2c(C(=O)N3CCN(c4ccc(F)cc4)CC3)cn(C3CCCC3)c(=O)c21 | -7.18 (active) |
| O=C(Nc1ccc([N+](=O)[O-])cc1)C1CC12CCC2 (stereo not drawn) | inactive |
| COc1cccc(NC(=O)Cn2cnc3sc(C)c(S(=O)(=O)N4CCN(C)CC4)c3c2=O)c1 | inactive |
| Cn1nc(C(F)(F)F)c2cc(NC(=O)OCC(C)(C)C)sc21 | inactive |
| Cc1ccc(NC(=O)c2sccc2C)cc1[N+](=O)[O-] | inactive |
| COc1ccc(C(=O)Nc2ccc(C(=O)NCC3CCCO3)cc2)c(OC)c1OC (stereo not drawn) | inactive |

| Structure (SMILES) | B-score |
| --- | --- |
| CCN1CCN(c2ccc([N+](=O)[O-])cc2C(=O)c2ccc(Cl)cc2)CC1 | -7.47 (active) |
| COc1ccc(NS(=O)(=O)c2ccc(N3CCN(CCO)CC3)c([N+](=O)[O-])c2)cc1 | inactive |
| Cc1cccc(C)c1NC(=O)CNC(=O)c1c(C)nn(-c2ccccc2)c1C | inactive |
| COc1cccc(OC)c1C(=O)OCC(=O)/C(C#N)=C(\C)N | inactive |
| CCCCn1c(N)c(N(CC)C(=O)c2ccccc2C(F)(F)F)c(=O)[nH]c1=O | inactive |
| CCOc1ccc(NC(=O)COc2ccc(S(=O)(=O)N3CCCC3)cc2)cc1 | inactive |
| Cc1cc2oc(=O)cc(CN(C)Cc3ccc(OC(F)F)cc3)c2cc1Cl | -7.56 (active) |
| N#CC1(C#N)C(C(=O)C23CC4CC(CC(C4)C2)C3)C12CCOCC2 (stereo not drawn) | inactive |
| Cc1ccc(Cl)c(OCC(=O)NN2CCN(C)CC2)c1 | inactive |
| COc1cc(NC(=S)NCCSc2ccc(C)cc2)cc(OC)c1 | inactive |
| CC1CC(C)CN(CC(=O)N2c3ccccc3CCc3ccccc32)C1 (stereo not drawn) | inactive |
| CCOC(=O)c1c(NC(=O)CSc2cn(CC)c3ccccc23)sc2c1CCC2 | inactive |
| CN(Cc1ccccc1F)C(=O)C(Cc1ccccc1)NC(=O)c1ccccc1 (stereo not drawn) | -7.13 (active) |
| CCN1C(=O)/C(=C2/Sc3ccccc3N2CCCS(=O)(=O)O)SC1=S | inactive |
| CC1(c2ccc3ccccc3c2)NC(=O)N(CC(N)=O)C1=O (stereo not drawn) | inactive |
| N/C(Cc1ccc([N+](=O)[O-])cc1)=N\OC(=O)COc1ccc2ccccc2c1 | -7.23 (active) |
| CN(CC1CCCO1)S(=O)(=O)c1ccc(C(=O)Nc2ccc([N+](=O)[O-])cc2)cc1 (stereo not drawn) | inactive |
| CC(C)C(c1nnnn1C1CCCCC1)N1CCN(C(=O)c2ccco2)CC1 (stereo not drawn) | inactive |
| Cc1ccc(C)c(NC(=O)NNC(=O)c2ccc3ccccc3c2O)c1 | inactive |
| COCCCn1c(CCC(=O)O)ccc1-c1ccc(F)cc1 | inactive |
| CC(C)NC(=O)C(=O)NCCCOC(C)C | inactive |
| COc1cc(NS(=O)(=O)c2ccc(NC(=O)CN3C(=O)c4ccccc4C3=O)cc2)ncn1 | inactive |
| CC(C)C(c1nnnn1CCc1ccccc1)N1CCN(C(=O)c2ccco2)CC1 (stereo not drawn) | -10.4 (active) |

| Structure (SMILES) | B-score |
| --- | --- |
| CC1CCN(c2ccc(S(=O)(=O)Nc3cc(C(=O)O)cc(C(=O)O)c3)cc2[N+](=O)[O-])CC1 | inactive |
| COC(=O)c1cc2occc2n1Cc1nc(-c2ccccc2C)oc1C | -7.3 (active) |
| COc1cc(/C=C/C(=O)N2c3ccccc3Sc3ccc(C(F)(F)F)cc32)cc(OC)c1OC | inactive |
| CCc1ccc(C(=O)OCC(=O)NCC(F)(F)F)cc1 | inactive |
| Cc1ccc(NC(=O)COc2coc(CN3CCc4ccccc4C3)cc2=O)cc1Cl | inactive |
| COc1ccccc1C(CNC(=O)c1cccc(NS(=O)(=O)c2ccc(Br)cc2)c1)N(C)C (stereo not drawn) | -8.15 (active) |
| COc1cccc(CNc2nc3nc4c(c(=O)n3[nH]2)CCC4)c1 | inactive |
| C=CCN(C(=O)Cn1ncc2c1-c1cc(C)ccc1OC2)c1ccccc1 | inactive |
| COc1ccc(-c2nn(-c3ccccc3)cc2/C=C2/SC(=S)N(CCCC(=O)O)C2=O)c(C)c1 | inactive |
| CCCCOc1ccc(N(CC(=O)NCC2CCCO2)C(=O)CCC(=O)Nc2cc(C)ccn2)cc1 (stereo not drawn) | inactive |
| O=C(CCN1C(=O)C2C3CCC(C3)C2C1=O)Nc1ccc(Cl)cc1Cl (stereo not drawn) | inactive |
| O=C(c1ccccc1F)N1CCN(S(=O)(=O)c2ccc(Br)cc2)CC1 | inactive |
| Cc1ccnc(SCCn2c(N(C)Cc3ccccc3)nc3c2c(=O)n(C)c(=O)n3C)n1 | -7.93 (active) |
| C=CS(=O)c1sc(Cl)c(N2CCOCC2)c1[N+](=O)[O-] (stereo not drawn) | inactive |
| COc1cccc2sc(N(CCCN(C)C)C(=O)C(c3ccccc3)c3ccccc3)nc12 | inactive |
| Fc1ccc(Cn2nnnc2C(c2cccs2)N2CCCCCC2)cc1 (stereo not drawn) | inactive |
| C=CCn1c(=N)n(CC(O)COc2ccc(OC)cc2)c2ccccc21 (stereo not drawn) | inactive |
| CCC1CCCCN1CCCNC(=O)c1cc2c(Cl)nc3ccccc3c2s1 (stereo not drawn) | -8.65 (active) |
| Cc1cc(C)c2nc(-c3ccco3)cc(C(=O)O)c2c1 | inactive |
| Oc1ccccc1N1CCN(c2ncnc3sc(-c4ccccc4)cc23)CC1 | -9.36 (active) |
| O=C(O)c1ccc(Cn2c(=S)[nH]c3cc(Cl)ccc3c2=O)cc1 | inactive |
| Cc1ccc(NC(=O)c2oc3ccccc3c2C)c([N+](=O)[O-])c1 | inactive |
